≈ marks a conversion by molar mass, not a printed value. Calls of active or inactive are those of the source. The calls are words filed in the database; no cut-off is given here. Residues, ends and D or L forms follow the SMILES beside them.
Experiments:
[1] = Induction of hemolysis in human RBC at 100 uM incubated for 1 hr relative to control; type: cell-based, Erythrocyte; settings: red blood cells (RBC), read-out: Activity
Method in brief: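 Human erythrocytes from healthy volunteers, washed three times in PBS, used as a 0.25% suspension in PBS. Peptides serially diluted, top concentration 100 μM per well. Incubated 1 h at 37 °C, then centrifuged, and supernatant absorbance read at 415 nm. PBS was the negative control and 1% Triton X-100 the 100% lysis control. Three replicates.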

Pseudomonas aeruginosa [2] = assay: Antibiofilm activity against 2 day-old preformed Pseudomonas aeruginosa PAO1 assessed as induction of biofilm eradication at 16 uM incubated for 24 hrs by SYTO-9 dye based by confocal microscopy; type: functional, organism-based
Method in brief: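 Flow-cell biofilms: chambers inoculated with overnight culture diluted to OD600 ~0.5, grown in BM2 with 0.4% glucose. Established biofilms then given continuous flow of peptide at 16 µM in BM2 for 24 h. Stained with SYTO-9 (live) and propidium iodide (dead), imaged by confocal microscopy with 3D reconstruction. Two independent experiments.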

Staphylococcus aureus [3] = assay: Antibacterial activity against methicillin-resistant Staphylococcus aureus isolate 713623 incubated for 18 hrs by spectrophotometry; type: functional; settings: isolate 713623, 18 h
Method in brief: (§1)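 Broth microdilution per CLSI in Mueller-Hinton broth; inocula from three colonies grown overnight at 37 °C, 200 rpm; final 2-5 x 10^5 CFU/mL. Peptides tested at 2 to 32 μM; chloramphenicol at same concentrations as positive control. Plates incubated 37 °C, 18 h; growth read at 600 nm. Three independent experiments.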

Escherichia coli [4] = assay: Antibacterial activity against KPC+ Escherichia coli isolate 001812446 incubated for 18 hrs by spectrophotometry; type: functional; settings: isolate 001812446, 18 h
Method in brief: (§2)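 Broth microdilution per CLSI in Mueller-Hinton broth. Three colonies grown overnight in MHB at 37 °C, 200 rpm; final inoculum 2-5 x 10^5 CFU/mL. Peptides tested at 2 to 32 μM, chloramphenicol as positive control at the same concentrations. Incubated 18 h at 37 °C, OD600 read. MIC taken as lowest inhibiting concentration; three independent experiments.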

Klebsiella pneumoniae [5] = assay: Antibacterial activity against KPC+ Klebsiella pneumoniae isolate 001825971 incubated for 18 hrs by spectrophotometry; type: functional; settings: isolate 001825971, 18 h; method in brief: as §2
Pseudomonas aeruginosa [6] = assay: Antibacterial activity against Pseudomonas aeruginosa PAO1 incubated for 18 hrs by spectrophotometry; type: functional; settings: PAO1, 18 h; method in brief: as §2
MCF7 = assay: Cytotoxicity in human MCF7 cells assessed as reduction in cell viability incubated for 2 hrs by MTT assay; type: functional, cell-based; settings: MCF7, 2 h
HUVEC = assay: Cytotoxicity in HUVEC assessed as reduction in cell viability incubated for 2 hrs by MTT assay; type: cell-based; settings: Homo sapiens
Method in brief: (§3)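 Cells grown at 37 °C, 5% CO2, passages 2–10, seeded 5 x 10^3 cells/well, attached 24 h. Media refreshed, then peptides added at final 0.781 to 100 μM. Viability reagent added after 2 h, followed by 4 h further incubation. Supernatant replaced by DMSO, absorbance read at 600 nm. Three independent experiments.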

PC-3 = assay: Cytotoxicity in human PC3 cells assessed as reduction in cell viability incubated for 2 hrs by MTT assay; type: functional, cell-based; settings: PC-3, 2 h
Pseudomonas aeruginosa [7] = assay: Antibacterial activity against Pseudomonas aeruginosa PA14 infected in CD-1 IGS mouse model of scarification skin infection assessed as reduction in bacterial counts at 64 uM measured on day 2 post-infection relative to control; type: functional
Method in brief: (§4)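 Six-week-old female CD-1 IGS mice under isoflurane, back shaved, superficial skin abrasions sparing the dermis. Five minutes later, 5 x 10^7 CFU in 50 μL PBS applied to the wound. Two days later, peptide applied to the same area at 64 µM in 20 µL. Infected skin excised and homogenized for CFU counts two and four days post-infection. Four mice per group, two independent experiments; one-way ANOVA with Dunnett's test.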

Staphylococcus aureus [8] = assay: Antibacterial activity against Staphylococcus aureus ATCC 12600 incubated for 18 hrs by spectrophotometry; type: functional; settings: ATCC 12600, 18 h; method in brief: as §2
HT-29 = assay: Cytotoxicity in human HT-29 cells assessed as reduction in cell viability incubated for 2 hrs by MTT assay; type: functional, cell-based; settings: HT-29, 2 h
3T3-L1 = assay: Cytotoxicity in mouse 3T3L1 cells assessed as reduction in cell viability incubated for 2 hrs by MTT assay; type: cell-based; settings: 3T3-L1, 2 h; method in brief: as §3
Pseudomonas aeruginosa [9] = assay: Antibacterial activity against Pseudomonas aeruginosa PA14 infected in CD-1 IGS mouse model of scarification skin infection assessed as reduction in bacterial counts at 64 uM measured on day 2 to 4 post-infection relative to control; type: functional, organism-based; settings: TDE = time-dependent effect; method in brief: as §4
Enterobacter cloacae = assay: Antibacterial activity against Enterobacter cloacae isolate 1383251 incubated for 18 hrs by spectrophotometry; type: functional; settings: isolate 1383251, 18 h; method in brief: as §2
Escherichia coli [10] = assay: Antibacterial activity against Escherichia coli ATCC 25922 incubated for 18 hrs by spectrophotometry; type: functional; settings: ATCC 25922, 18 h; method in brief: as §2
Acinetobacter baumannii = assay: Antibacterial activity against Acinetobacter baumannii isolate 003326263 incubated for 18 hrs by spectrophotometry; type: functional; settings: isolate 003326263, 18 h; method in brief: as §2
Staphylococcus aureus [11] = assay: Antibacterial activity against Staphylococcus aureus ATCC 25923 incubated for 18 hrs by spectrophotometry; type: functional; settings: ATCC 25923, 18 h; method in brief: as §1
Klebsiella pneumoniae [12] = assay: Antibacterial activity against Klebsiella pneumoniae ATCC 13883 incubated for 18 hrs by spectrophotometry; type: functional; settings: ATCC 13883, 18 h; method in brief: as §2
Pseudomonas aeruginosa [13] = assay: Antibacterial activity against Pseudomonas aeruginosa PA14 infected in CD-1 IGS mouse model of scarification skin infection assessed as reduction in bacterial counts at 64 uM measured on day 4 post-infection relative to control; type: functional; method in brief: as §4
Escherichia coli [14] = assay: Antibacterial activity against Escherichia coli BL21 incubated for 18 hrs by spectrophotometry; type: functional; settings: BL21, 18 h; method in brief: as §2
Pseudomonas aeruginosa [15] = assay: Antibacterial activity against Pseudomonas aeruginosa PA14 incubated for 18 hrs by spectrophotometry; type: functional; settings: PA14, 18 h; method in brief: as §2
Pseudomonas aeruginosa [16] = assay: Antibacterial activity against bioluminescent Pseudomonas aeruginosa H1001 incubated for 4 hrs by luminescence based assay; type: functional; settings: H1001, 4 h
Method in brief: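 Crude peptides released from cellulose spots, two-fold diluted in BM2 (62 mM potassium phosphate pH 7, 2 mM MgSO4, 10 μM FeSO4, 0.4% glucose). Strain fliC::luxCDABE grown in LB to OD600 0.4, diluted 4:100 into BM2, mixed 1:1 with peptide (128 to 2 μM). Shaken 50 rpm, 4 h, 37 °C. Activity scored as luminescence reduction versus untreated cells.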

Row | Compound | hemolysis at 1 h, 100 µM [1] | Activity (Pseudomonas aeruginosa [2]) | MIC (Staphylococcus aureus [3]) | MIC (Escherichia coli [4]) | MIC (Klebsiella pneumoniae [5]) | MIC (Pseudomonas aeruginosa [6]) | IC50 (MCF7) | IC50 (HUVEC) | IC50 (PC-3) | fold change (FC) (Pseudomonas aeruginosa [7]) | MIC (Staphylococcus aureus [8]) | IC50 (HT-29) | IC50 (3T3-L1) | Activity (Pseudomonas aeruginosa [9]) | MIC (Enterobacter cloacae) | MIC (Escherichia coli [10]) | MIC (Acinetobacter baumannii) | MIC (Staphylococcus aureus [11]) | MIC (Klebsiella pneumoniae [12]) | MIC (Pseudomonas aeruginosa [16]) | further results
1 | CC[C@H](C)[C@H](N)C(=O)N[C@@H](CC(N)=O)C(=O)N[C@@H](CC(C)C)C(=O)N[C@@H](CCCCN)C(=O)N[C@@H](C)C(=O)N[C@@H](CC(C)C)C(=O)N[C@@H](C)C(=O)N[C@@H](C)C(=O)N[C@@H](CC(C)C)C(=O)N[C@@H](C)C(=O)N[C@@H](CCCCN)C(=O)N[C@@H](CCCCN)C(=O)N[C@H](C(=O)N[C@@H](CC(C)C)C(=O)O)[C@@H](C)CC | 45% | inactive | > 32 µM | > 32 µM | > 32 µM | 8 µM (≈ 11.8 µg/mL) | 25 µM | 50 µM | 12.5 µM | 100 | 8 µM (≈ 11.8 µg/mL) | 25 µM | 12.5 µM | Tde | > 32 µM | 32 µM (≈ 47.4 µg/mL) | > 32 µM | > 32 µM | > 32 µM |  | Activity (Pseudomonas aeruginosa [13]): Active; MIC (Escherichia coli [14]): 2 µM (≈ 2.96 µg/mL); MIC (Pseudomonas aeruginosa [15]): 8 µM (≈ 11.8 µg/mL)
2 | CC[C@H](C)[C@H](N)C(=O)N[C@@H](CCCCN)C(=O)N[C@@H](CC(C)C)C(=O)N[C@@H](CC(C)C)C(=O)N[C@@H](C)C(=O)N[C@@H](CCCNC(=N)N)C(=O)N[C@H](C(=O)N[C@@H](C)C(=O)N[C@@H](CC(C)C)C(=O)N[C@@H](CCCCN)C(=O)N[C@H](C(=O)N[C@@H](CCCCN)C(=O)N[C@H](C(=O)N[C@@H](CC(C)C)C(=O)O)[C@@H](C)CC)[C@@H](C)CC)[C@@H](C)CC (H-IKLLARIALKIKIL-OH) |  |  |  |  |  |  |  |  |  |  |  |  |  |  |  |  |  |  |  | 30 µM (≈ 48.2 µg/mL) | 
3 | CC[C@H](C)[C@H](N)C(=O)N[C@@H](CC(N)=O)C(=O)N[C@@H](CCCCN)C(=O)N[C@H](C(=O)N[C@@H](C)C(=O)N[C@@H](CC(C)C)C(=O)N[C@@H](CCCNC(=N)N)C(=O)N[C@H](C(=O)N[C@@H](CC(C)C)C(=O)N[C@@H](C)C(=O)N[C@@H](CCCCN)C(=O)N[C@H](C(=O)N[C@H](C(=O)N[C@@H](CC(C)C)C(=O)O)[C@@H](C)CC)[C@@H](C)CC)[C@@H](C)CC)[C@@H](C)CC (H-INKIALRILAKIIL-OH) |  |  |  |  |  |  |  |  |  |  |  |  |  |  |  |  |  |  |  | 30 µM (≈ 47.8 µg/mL) | 
4 | CC[C@H](C)[C@H](N)C(=O)N[C@@H](CC(N)=O)C(=O)N[C@@H](CC(C)C)C(=O)N[C@@H](CCCCN)C(=O)N[C@@H](CCCCN)C(=O)N[C@@H](CC(C)C)C(=O)N[C@@H](C)C(=O)N[C@@H](C)C(=O)N[C@@H](CCCNC(=N)N)C(=O)N[C@H](C(=O)N[C@@H](CCCCN)C(=O)N[C@@H](CCCCN)C(=O)N[C@@H](CCCCN)C(=O)N[C@H](C(=O)O)[C@@H](C)CC)[C@@H](C)CC (H-INLKKLAARIKKKI-OH) | 8% | Active | 8 µM (≈ 13.1 µg/mL) | 8 µM (≈ 13.1 µg/mL) | > 32 µM | 4 µM (≈ 6.55 µg/mL) | > 100 µM | > 100 µM | > 100 µM | 100 | 4 µM (≈ 6.55 µg/mL) | > 100 µM | > 100 µM | Tde | > 32 µM | 4 µM (≈ 6.55 µg/mL) | > 32 µM | 8 µM (≈ 13.1 µg/mL) | > 32 µM | 4 µM (≈ 6.55 µg/mL) | Activity (Pseudomonas aeruginosa [13]): Active; MIC (Escherichia coli [14]): 2 µM (≈ 3.27 µg/mL); MIC (Pseudomonas aeruginosa [15]): 4 µM (≈ 6.55 µg/mL)
5 | CC[C@H](C)[C@H](NC(=O)[C@H](CCCCN)NC(=O)[C@H](CCCCN)NC(=O)[C@@H](NC(=O)[C@H](CCCCN)NC(=O)[C@H](C)NC(=O)[C@H](C)NC(=O)[C@H](CC(C)C)NC(=O)[C@H](CCCNC(=N)N)NC(=O)[C@H](CCCCN)NC(=O)[C@H](CC(C)C)NC(=O)[C@@H](NC(=O)[C@@H](N)CCCCN)[C@@H](C)CC)[C@@H](C)CC)C(=O)N[C@@H](CC(C)C)C(=O)O (H-KILKRLAAKIKKIL-OH) | 3% | Active | > 32 µM | 8 µM (≈ 13.1 µg/mL) | > 32 µM | 4 µM (≈ 6.54 µg/mL) | > 100 µM | > 100 µM | > 100 µM | 100 | 4 µM (≈ 6.54 µg/mL) | > 100 µM | > 100 µM | Tde | > 32 µM | 4 µM (≈ 6.54 µg/mL) | > 32 µM | > 32 µM | 8 µM (≈ 13.1 µg/mL) | 4 µM (≈ 6.54 µg/mL) | fold change (FC) (Pseudomonas aeruginosa [13]): 1000; MIC (Escherichia coli [14]): 2 µM (≈ 3.27 µg/mL); MIC (Pseudomonas aeruginosa [15]): 4 µM (≈ 6.54 µg/mL)
6 | CC[C@H](C)[C@H](NC(=O)[C@H](CCCCN)NC(=O)[C@H](C)NC(=O)[C@H](C)NC(=O)[C@H](CC(C)C)NC(=O)[C@H](CCCNC(=N)N)NC(=O)[C@H](CC(C)C)NC(=O)[C@H](C)NC(=O)[C@H](CC(C)C)NC(=O)[C@H](CCCCN)NC(=O)[C@H](CC(C)C)NC(=O)[C@H](CCCCN)NC(=O)[C@H](CCCCN)NC(=O)[C@H](CCSC)NC(=O)[C@@H]1CCCN1)C(=O)N[C@@H](C)C(=O)N1CCC[C@H]1C(=O)N[C@H](C(=O)N[C@@H](Cc1c[nH]c2ccccc12)C(=O)O)C(C)C (H-PMKKLKLALRLAAKIAPVW-OH) |  |  |  |  |  |  |  |  |  | 100 |  |  |  |  |  |  |  |  |  |  | 

From ChEMBL document CHEMBL4373721, “Computer-Aided Design of Mastoparan-like Peptides Enables the Generation of Nontoxic Variants with Extended Antibacterial Properties” (J Med Chem, 2019)
